Test results taken from ChEMBL document CHEMBL4425108, “A Selective and Slowly Reversible Inhibitor of l-Type Amino Acid Transporter 1 (LAT1) Potentiates Antiproliferative Drug Efficacy in Cancer Cells” (J Med Chem, 2016).
pIC50: −log10 of the molar value. Activity calls are given as the source filed them. The calls are words filed in the database; no cut-off is given here.

Tests used:
[1] = Fraction unbound in mouse kidney at 23 umol/kg, ip administered as bolus by LC-MS analysis; assay type: ADME, organism-based
Method in brief: (§1)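 Unbound fraction was measured by equilibrium dialysis at 100 µM in mouse plasma and in brain, liver, kidney, heart and prostate homogenates.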

[2] = biological target: T1, Large neutral amino acids transporter small subunit 1 (Homo sapiens, UniProt Q01650); test: Inhibition of LAT1 in human MCF7 cells assessed as potentiation of bestatin-induced antiproliferative activity by measuring reduction in cell viability at 100 uM measured after 48 hrs by resazurin dye-based fluorimetric analysis
T1 sequence (Q01650 whole entry): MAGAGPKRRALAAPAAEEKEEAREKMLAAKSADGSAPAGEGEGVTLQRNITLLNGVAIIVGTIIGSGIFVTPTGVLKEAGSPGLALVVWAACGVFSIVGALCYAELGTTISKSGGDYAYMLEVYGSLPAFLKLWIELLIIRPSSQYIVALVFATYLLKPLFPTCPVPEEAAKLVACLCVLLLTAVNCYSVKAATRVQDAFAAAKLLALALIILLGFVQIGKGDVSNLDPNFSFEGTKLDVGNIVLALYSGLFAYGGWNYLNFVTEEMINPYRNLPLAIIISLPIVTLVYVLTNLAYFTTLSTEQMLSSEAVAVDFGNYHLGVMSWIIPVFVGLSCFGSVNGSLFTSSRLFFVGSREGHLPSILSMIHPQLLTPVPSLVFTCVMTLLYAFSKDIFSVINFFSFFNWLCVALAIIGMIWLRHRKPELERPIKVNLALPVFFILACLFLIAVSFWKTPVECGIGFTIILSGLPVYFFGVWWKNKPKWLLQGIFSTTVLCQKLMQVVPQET
Method in brief: (§2)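 MCF-7 cells seeded 2 × 10^4/well on collagen-coated plates, treated one day later in growth medium with inhibitor (25 or 100 µM) plus bestatin or cisplatin (100 µM) for up to 3 days. Viability read daily by resazurin fluorescence (ex 560/em 590 nm). Viability is treated relative to untreated control. Mean ± SD, n=3.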

[3] = Unbound AUC (0 to 480 mins) in mouse brain at 23 umol/kg, ip administered as bolus by LC-MS analysis; assay type: ADME, organism-based; settings: in vivo
Method in brief: (§3)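 Male mice (25 ± 5 g) dosed i.p. as a bolus at 23 µmol/kg in DMSO/hydroxypropyl-β-cyclodextrin/saline vehicle, sampled at time points 10–480 min; plasma and tissue homogenates (1:3 water) analysed by LC-MS. […] Mean ± SEM.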

[4] = fCmax in mouse plasma at 23 umol/kg, ip administered as bolus by LC-MS analysis; assay type: ADME, organism-based; settings: in vivo; method in brief: as §3
Mus musculus = test: Binding affinity to LAT1 in mouse brain assessed as inhibition of [14C]-L-leucine uptake at 23 umol/kg, ip measured 10 mins post perfusion with [14C]-L-leucine; assay type: functional
Method in brief: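 Mice under ketamine/xylazine anaesthesia had the right common carotid artery cannulated. Brains were perfused at 37 °C, 2.5 mL/min, for 30 s with 0.157 µM [14C]-L-leucine, then 2 s with analyte-free buffer at 4 °C. Perfusion took place 10 or 180 min after 23 µmol/kg i.p. dosing.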

[5] = biological target: T1, Large neutral amino acids transporter small subunit 1; test: Binding affinity to LAT1 in human MCF7 cells at 100 uM after 30 mins by HPLC analysis; assay type: cell-based
Method in brief: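 MCF-7 cells given 25-400 µM compound in pre-warmed HBSS (pH 7.4) at 37 °C for 30 min, washed three times with ice-cold HBSS, lysed in 0.1 M NaOH. Lysate quantified by HPLC-UV against a standard curve spiked into cell lysate. Amount normalised to protein (Bio-Rad assay, nmol/mg protein). n=3.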

[6] = Metabolic stability in mouse liver S9 fraction at 37 degreeC in presence of NADPH regenerating system measured after 2 hrs by HPLC analysis; assay type: ADME, subcellular; settings: s9, 2 h
[7] = Terminal half life in mouse kidney at 23 umol/kg, ip administered as bolus by LC-MS analysis; assay type: ADME, organism-based; settings: read-out: beta t1/2
Method in brief: (§4)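 Male adult mice (25 ± 5 g) given a single i.p. bolus at 23 µmol/kg. The dosing solution was 1.36 mM in 10% (v/v) DMSO, 20% (w/v) hydroxypropyl-β-cyclodextrin and 0.9% NaCl. Animals were decapitated at seven time points from 10 to 480 min. Plasma and tissues were acetonitrile-precipitated with repaglinide internal standard and analysed by LC-MS. Parameters were derived from concentration–time data, mean ± SEM (n=3).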

[8] = Chemical stability of the compound in Tris-HCl buffer at pH 7.4 and 37 degreeC measured after 24 hrs by HPLC method; assay type: physicochemical; settings: pH 7.4, 24 h
Method in brief: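 Incubated in isotonic Tris-HCl buffer, pH 7.4, at 37 °C for 24 h; monitored by UV-HPLC.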

[9] = biological target: T1, Large neutral amino acids transporter small subunit 1; test: Inhibition of LAT1 in human MCF7 cells assessed as potentiation of bestatin-induced antiproliferative activity by measuring reduction in cell viability at 25 uM measured after 72 hrs by resazurin dye-based fluorimetric analysis; method in brief: as §2
[10] = Unbound AUC (0 to 480 mins) in mouse kidney at 23 umol/kg, ip administered as bolus by LC-MS analysis; assay type: ADME, organism-based; settings: in vivo; method in brief: as §3
[11] = fCmax in mouse kidney at 23 umol/kg, ip administered as bolus by LC-MS analysis; assay type: ADME, organism-based; settings: in vivo; method in brief: as §3
MCF7 [12] = test: Antiproliferative activity against human MCF7 cells assessed as reduction in cell viability measured after 72 hrs by resazurin dye-based fluorimetric analysis; assay type: functional
Method in brief: (§5)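 MCF-7 cells were seeded at 2 × 10^4 cells/well on collagen-coated plates and treated one day later. Agents were given alone or combined (25 or 100 µM with 100 µM partner drug) in growth medium for 3 days. Viability was read daily by resazurin fluorescence (ex 560/em 590 nm) and expressed relative to untreated controls.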

[13] = biological target: T1, Large neutral amino acids transporter small subunit 1; test: Inhibition of LAT1 in human MCF7 cells assessed as potentiation of bestatin-induced antiproliferative activity by measuring reduction in cell viability at 25 uM measured after 24 hrs by resazurin dye-based fluorimetric analysis; method in brief: as §2
[14] = Tmax in mouse heart at 23 umol/kg, ip administered as bolus by LC-MS analysis; assay type: ADME, organism-based
Method in brief: (§6)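 Adult male mice (25 ± 5 g) given a single i.p. bolus of 23 µmol/kg, dosing solution 1.36 mM in 10% (v/v) DMSO, 20% (w/v) hydroxypropyl-β-cyclodextrin, 0.9% NaCl in water. Decapitation at time points 10–480 min; plasma, brain, liver, prostate, kidney, heart collected. Acetonitrile precipitation with repaglinide internal standard, LC-MS (ESI positive). tmax and t½β taken from concentration-time data; mean ± SEM, n=3.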

MCF7 [15] = test: Antiproliferative activity against human MCF7 cells assessed as reduction in cell viability at 25 measured after 72 hrs by resazurin dye-based fluorimetric analysis; assay type: functional; method in brief: as §5
MCF7 [16] = test: Antiproliferative activity against human MCF7 cells assessed as reduction in cell viability at 100 measured after 24 hrs by resazurin dye-based fluorimetric analysis; assay type: functional; method in brief: as §5
[17] = Tmax in mouse liver at 23 umol/kg, ip administered as bolus by LC-MS analysis; assay type: ADME, organism-based; method in brief: as §6
[18] = AUC (0 to 480 min) in mouse plasma at 23 umol/kg, ip administered as bolus by LC-MS analysis; assay type: ADME, organism-based; design: dose 23 umol/kg, time < 8 hr, route intraperitoneal; settings: in vivo, 8 h; method in brief: as §4
[19] = Fraction unbound in mouse heart at 23 umol/kg, ip administered as bolus by LC-MS analysis; assay type: ADME, organism-based; method in brief: as §1
[20] = Fraction unbound in mouse plasma at 23 umol/kg, ip administered as bolus by LC-MS analysis; assay type: ADME, organism-based; method in brief: as §1
[21] = fCmax in mouse brain at 23 umol/kg, ip administered as bolus by LC-MS analysis; assay type: ADME, organism-based; settings: in vivo; method in brief: as §3
[22] = Cmax in mouse liver at 23 umol/kg, ip administered as bolus by LC-MS analysis; assay type: ADME, organism-based; design: dose 23 umol/kg, route intraperitoneal; settings: in vivo; method in brief: as §4

CNC(=O)COc1ccc(-c2c(C#N)c(NC(=O)c3cccc(C[C@H](N)C(=O)O)c3)n3c(nc4ccccc43)c2C#N)cc1
fraction unbound [1]: 0.0166 | Activity [2]: 42.7% | fAUC [3]: 0.1 nmol/g/min | fCmax [4]: 0.19 nmol/mL | inhibition in vivo at 23 µmol/kg (Mus musculus): 27% | Activity [5]: Active | Stability [6]: Stable | half-life [7]: 41.8 min | Stability [8]: Stable | Activity [9]: 52.6% | fAUC [10]: 23.7 nmol/g/min | fCmax [11]: 0.37 nmol/g | Activity (MCF7 [12]): Dose-dependent effect | pIC50 (MCF7 [12]; MCF7, 72 h): 3.91 | Activity [13]: 24.7% | Tmax [14]: 30 min | Activity (MCF7 [15]): 34.8% | Activity (MCF7 [16]): 22.9% | Tmax [17]: 10 min | AUC [18]: 795 nmol/min/mL | fraction unbound [19]: 0.0162 | fraction unbound [20]: 0.0098 | fCmax [21]: 0.02 nmol/g | Cmax [22]: 38.7 nmol/g
